Series [1] in a line: Cmax in Sprague-Dawley rat at 50 mg/kg administered as single dose via oral gavage after 0.5 to 48 hrs by RP-HPLC analysis. It is filed as ADME, organism-based. The arrangement: dose 50 mg/kg, route oral. The settings on record: in vivo. In a few lines:
(§1)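 Single 50 mg/kg oral gavage dose to conscious male Sprague-Dawley rats (250 ± 25 g) after a 12–16 h overnight fast. Blood drawn at 0.5–48 h; serum separated and held at -80°C. Quantified by isocratic RP-HPLC (C18; 0.01M ammonium acetate/acetonitrile 35:65), LLOQ 25 ng/ml. Three rats; parameters derived noncompartmentally from mean serum concentrations.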

The subject of the next series is Rattus norvegicus. Description: Volume of distribution at steady state in Sprague-Dawley rat at 50 mg/kg administered as single dose via oral gavage after 0.5 to 48 hrs by RP-HPLC analysis. The series is classed as ADME, organism-based. Conditions: in vivo. The gist of the method: as §1
A short description of series [2]: Cytotoxicity against African green monkey Vero cells after 72 hrs by MTT assay. The series is classed as cell-based. The settings on record: chlorocebus sabaeus. The gist of the method:
(§2)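 Vero or J-774A.1 cells (1 x 10^5 cells/mL) exposed to 7 concentrations starting from 400 µM for 72 h. MTT (5 mg/mL stock) then added for 2 h at 37°C. Formazan dissolved in DMSO; absorbance read at 544 nm. CC50 estimated per Huber & Koella; mean ± SD of two independent assays in duplicate.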

A short description of series [3]: Volume of distribution at steady state in Sprague-Dawley rat at 5 mg/kg, iv after 0.083 to 48 hrs by RP-HPLC analysis. It is filed as ADME, organism-based. The settings on record: in vivo, read-out: Vdss. The gist of the method: (§3)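 Male Sprague-Dawley rats (250 ± 25 g), conscious, given a single 5 mg/kg dose into the femoral vein. The dose was a 10 mg/ml solution in DMSO/ethanol/tween 80/propylene glycol (10:20:2:48) with normal saline. Blood taken 0.083–48 h; serum read by isocratic RP-HPLC (C18, ammonium acetate 0.01M:acetonitrile 35:65), LLOQ 25 ng/ml. n=3; noncompartmental analysis.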

Series [4] can be described thus: Clearance in Sprague-Dawley rat at 5 mg/kg, iv after 0.083 to 48 hrs by RP-HPLC analysis. Conditions: in vivo. It is filed as ADME, organism-based. In a few lines: as §3
Series [5] can be described thus: AUC(last) in Sprague-Dawley rat at 50 mg/kg administered as single dose via oral gavage after 0.5 to 48 hrs by RP-HPLC analysis. It is filed as ADME, organism-based. The arrangement: dose 50 mg/kg, time 0 - last, route oral. The settings on record: in vivo. The gist of the method:
as §1

Series [6] in a line: Tmax in Sprague-Dawley rat at 5 mg/kg, iv by RP-HPLC analysis. The settings on record: in vivo. It is filed as ADME, organism-based. The gist of the method: as §3
Series [7] in a line: Cmax in Sprague-Dawley rat at 5 mg/kg, iv after 0.083 to 48 hrs by RP-HPLC analysis. The series is classed as ADME, organism-based. The arrangement: dose 5 mg/kg, route intravenous. The settings on record: in vivo. In a few lines:
as §3

The test system of series [8] is Leishmania donovani. Description: Antileishmanial activity against promastigote stage of Leishmania donovani MHOM/IN/80/Dd8 assessed as apoptotic cells at IC50 after 12 hrs by annexin V-FITC/propidium iodide double staining-based flow cytometric analysis. It is filed as functional.
Series [9] concerns Leishmania donovani. Description: Antileishmanial activity against promastigote stage of Leishmania donovani MHOM/IN/80/Dd8 assessed as apoptotic cells at IC50 after 24 hrs by annexin V-FITC/propidium iodide double staining-based flow cytometric analysis. It is filed as functional.
Series [10] is described as follows: Oral availability in Sprague-Dawley rat at 50 mg/kg via gavage after 0.5 to 48 hrs by RP-HPLC analysis. The settings on record: in vivo. It is filed as ADME, organism-based. The gist of the method: as §1
A short description of series [11]: AUC(last) in Sprague-Dawley rat at 5 mg/kg, iv after 0.083 to 48 hrs by RP-HPLC analysis. The arrangement: dose 5 mg/kg, route intravenous, time 0 - last. Conditions: in vivo. It is filed as ADME, organism-based. The gist of the method:
as §3

A short description of series [12]: Selectivity index, ratio of CC50 for African green monkey Vero cells to IC50 for Leishmania donovani MHOM/IN/80/Dd8 amastigotes infected in mouse J774A.1 cells. It is filed as functional. The gist of the method: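 Ratio of Vero-cell MTT CC50 to IC50 against intracellular amastigotes, both measured in this work.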
Series [13] in a line: Cytotoxicity against mouse J774A.1 cells after 72 hrs by MTT assay. The series is classed as cell-based, J774.A1. The gist of the method: as §2
Series [14] can be described thus: Mean residence time in Sprague-Dawley rat at 5 mg/kg, iv by RP-HPLC analysis. It is filed as ADME, organism-based. The settings on record: in vivo. In a few lines: as §3
The test system of series [15] is Leishmania donovani. Description: Antileishmanial activity against promastigote stage of Leishmania donovani MHOM/IN/80/Dd8 assessed as apoptotic cells at IC50 after 72 hrs by annexin V-FITC/propidium iodide double staining-based flow cytometric analysis. It is filed as functional.
The nature of series [16]: Tmax in Sprague-Dawley rat at 50 mg/kg administered as single dose via oral gavage by RP-HPLC analysis. The series is classed as ADME, organism-based. Conditions: in vivo. In a few lines:
as §1

A short description of series [17]: Clearance in Sprague-Dawley rat at 50 mg/kg administered as single dose via oral gavage after 0.5 to 48 hrs by RP-HPLC analysis. It is filed as ADME, organism-based. The settings on record: in vivo. The gist of the method: as §1
For series [18], the system named is Leishmania donovani. The experiment in a line: Antileishmanial activity against Leishmania donovani MHOM/IN/80/Dd8 amastigotes infected in mouse J774A.1 cells incubated for 72 hrs by luminometric analysis. It is filed as functional, organism-based. Conditions: MHOM/IN/80/Dd8, J774.A1, 72 h. In a few lines: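 Macrophages seeded at 4 x 10^4/mL in RPMI-1640 with 10% FCS for 24 h, then infected with stationary-phase promastigotes (4 x 10^5/mL) for 24 h. Free parasites washed off. Compounds added as 7-point two-fold dilutions from 40 µM; 72 h at 37°C. Read-out was Steady Glo luminescence. IC50 from four-parameter Hill fit; two independent assays in duplicate.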

Series [19] has as its system Leishmania donovani. Description: Antileishmanial activity against amastigote stage of Leishmania donovani MHOM/IN/80/Dd8 infected in golden hamster at 50 mg/kg/day, ip administered for 5 days measured on day 7 of last dose by Geimsa staining method. The series is classed as functional. The settings on record: MHOM/IN/80/Dd8, ip. The gist of the method:
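Inbred golden hamsters (40–45 g) infected intracardially with 1x10^7 amastigotes; only animals with +1 infection at 15-day spleen biopsy used. Five to six per group. Aqueous compound given ip at 50 mg/kg/day for 5 days, starting 2 days after biopsy. Splenic biopsy on day 7 after last dose, Giemsa-stained. Percent inhibition by formula relative to initial and untreated-control counts; pooled from at least two experiments.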

The nature of series [20]: Mean residence time in Sprague-Dawley rat at 50 mg/kg administered as single dose via oral gavage by RP-HPLC analysis. It is filed as ADME, organism-based. Conditions: in vivo. The gist of the method:
as §1

Another series has as its system Syrian golden hamster. The experiment in a line: Toxicity in golden hamster infected with amastigote stage of Leishmania donovani MHOM/IN/80/Dd8 assessed as abnormality in behaviour at 50 mg/kg/day, ip administered for 5 days. It is filed as organism-based, Mesocricetus auratus. The settings on record: in vivo, 120 h.
Series [21] has as its system Leishmania donovani. Description: Potency index, ratio of IC50 for miltefosine to IC50 for test compound against Leishmania donovani MHOM/IN/80/Dd8 amastigotes infected in mouse J774A.1 cells. It is filed as functional.
Series [22] concerns Leishmania donovani. Description: Antileishmanial activity against promastigote stage of Leishmania donovani MHOM/IN/80/Dd8 assessed as apoptotic cells at IC50 after 48 hrs by annexin V-FITC/propidium iodide double staining-based flow cytometric analysis. The series is classed as functional.

With `COc1ccc(CNC(=O)CN(C(=O)c2cc3ccccc3[nH]2)C(C(=O)NC(C)(C)C)c2ccc(Cl)cc2)cc1` (centres undefined), the maximum concentration (Cmax) in series [1] was determined as 1590 ng/mL; in series [7], 1390 ng/mL. The same molecule gave a Vdss in the series on Rattus norvegicus of 12.8 L/kg. The CC50 at 72 h turned out to be 146 µM in series [2] and 140 µM in series [13]. In addition, the Vd in series [3] is 4.4 L/kg. The molecule also showed a clearance in series [4] of 10 mL/min/kg. In addition, the figures for the AUC(0-t) in series [5] and in series [11] were 27200 ng·h/mL and 7790 ng·h/mL, respectively. Further, the Tmax in [6] amounted to 4.98 min; in series [16] it was 1 h. Further, the Activity in the series with Leishmania donovani [8] is 49.1%; with Leishmania donovani [9] it was 56.17%; with Leishmania donovani [15], 79.07%; in the series with Syrian golden hamster, “Non-toxic”; in the series with Leishmania donovani [22] it was 73.3%. The bioavailability in series [10] is 34.9%. Moreover, the “Ratio CC50/IC50” value in [12] is reported as 121. The values for the MRT in [14] and in series [20] were 7.4 h and 8.5 h, respectively. In addition, the CL/F in series [17] is 25 mL/min/kg. The IC50 with Leishmania donovani [18] is 1.2 µM. The molecule further returned an inhibition in vivo at 50 mg/kg/day in the series with Leishmania donovani [19] of 70%. The “Ratio IC50” value with Leishmania donovani [21] is listed as 7.

The record behind these values is ChEMBL document CHEMBL3763111, “Identification of a diverse indole-2-carboxamides as a potent antileishmanial chemotypes” (Eur J Med Chem, 2016).
